ChEMBL document CHEMBL4513216, “Probing the Open Global Health Chemical Diversity Library for Multistage-Active Starting Points for Next-Generation Antimalarials” (ACS Infect Dis, 2020)

Assay: Toxicity liver stage against HepG2, at 10uM
Assay type: cell-based
Set-up: test concentration 10 uM, cell line HepG2-A16-CD81EGFP
Settings: human, HepG2-A16-CD81EGFP cells; read-out: INHIBITION
In short: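 Uninfected HepG2-A16-CD81EGFP cells, 3 × 10^3 per well, 1536-well, plated on prespotted compound at 10 μM final, parasite-free screening media added to match infected plates; puromycin 10 μM positive, DMSO 0.5% negative; run in parallel with 48 h PbLuc assay at 37 °C, 5% CO2; viability by CellTiter-Glo luminescence, normalized to controls.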

Structure (SMILES) | cytotoxicity at 10 µM [%]
Cc1nn(C(C)C)c(C)c1NC(=O)Nc1cccnc1N1CCCC1 | -5.79
Cc1occc(=O)c1OCc1noc(C(=O)NCC(C)C)n1 | 6.43
COc1ccc(NC(=O)Cn2c(=O)nc(N)c3cc(C)sc32)cc1 | 2.31
Cc1ccc(C(=O)Nc2nnc(CC(C)C)s2)c(-n2cnnn2)c1C | -147
COc1cccc(CNC(=O)CC2CSc3nc(C)c(C)c(=O)n32)c1 (stereo unspecified) | -4.31
COCC(=O)Nc1cnc(N2CCOCC2)nc1 | -10.7
COc1cc(C2CC(=O)Nc3c2c(=O)[nH]n3C2CCCC2)ccc1O (stereo unspecified) | -1.37
Cc1nn(Cn2ccc(C(=O)N3CCCCCC3)n2)c(C)c1Cl | 0.781
Cc1nn(C)cc1-c1cc(C(F)F)nc(NC2CCCCC2)n1 | 1.84
O=C1CC(c2cccnc2)c2c(sc3c2CCCC3)N1 (stereo unspecified) | 8.75
Cc1cnc(C(=O)N2CCN(c3ncc4c(n3)CCOC4)CC2)cn1 | 4.91
O=C(c1cnc(O)c(Cl)c1)N1CCCC(c2nccs2)C1 (stereo unspecified) | 3.63
Nc1nc(N)c2c(n1)OC1(CCN(C(=O)CC3CCCCN3)CC1)C2 (stereo unspecified) | -0.24
CCN(CC)C1CCN(C(=O)NCc2cccc(-n3cccn3)c2)C1 (stereo unspecified) | 5.79
CC(Cc1ccc(Cl)cc1)N(C)C(=O)NCCS(C)(=O)=O (stereo unspecified) | 0.606
COCCS(=O)(=O)Cc1nnnn1-c1ccccc1 | -9.4
COCCCSc1ccc(NCc2cscn2)cc1 | 6.43
Cc1ccc(C)c(Oc2ccc(CNC(=O)C3CCS(=O)(=O)C3)cn2)c1 (stereo unspecified) | -3.98
O=C(Nc1cccc(C(F)(F)F)c1)C1CC(=O)N(Cc2ccccn2)C1 (stereo unspecified) | -0.505
CC(C)CCC(=O)N1CCCC1c1nnc2n1CCCCC2 (stereo unspecified) | -8.88
CN(Cc1ccsc1)C(=O)Nc1cccc(N2CCOC2=O)c1 | -12.9

Structure (SMILES) | cytotoxicity at 10 µM [%]
FC(F)c1nnc2ccc(N3CCC4(CCCCC4)C3)nn12 | 1.47
Cc1cc(-n2cncn2)ccc1C(=O)N(C)CC(F)(F)C(F)(F)F | -10.3
CCCNC(=O)CCc1ccnc2ccccc12 | 5.25
Cc1nc(C)n(CC2CCCN2c2ncnc3c2CCC3)n1 (stereo unspecified) | 8.03
Cc1noc(C)c1CN(C)C(=O)C1(N)CCCCC1 | 6.67
CC(C)OCCN1CCC(Nc2ccc(C#N)cc2F)CC1 | -4.94
Cn1cc(C(=O)NC2CCCC2)c(-c2cccnc2)n1 | 10.3
O=C1C(N2CCN(c3ccccc3Cl)CC2)CCN1C1CCOCC1 (stereo unspecified) | -0.455
CN(C)C(=O)Cn1ccc2cc(NC(=O)N3CCSCC3)ccc21 | 5.25
Cn1cc(C2NC3(CCCC3)C(=O)N2CC2CC2)c(=O)n(C)c1=O (stereo unspecified) | 6.93
CC(C)c1nccc([C@@H]2C[C@@H]3CCN(Cc4ccoc4)C[C@H]3O2)n1 | -7.47
Cn1cc(-c2nnn3c2COC(CNCc2cccnc2)C3)cn1 (stereo unspecified) | 0.824
CS(=O)(=O)NCc1cn2c(n1)CN(C(=O)c1ccc[nH]1)CC2 | 5.69
Cc1nccc(N2CCC(=O)N(CC3CC3)C(C(C)C)C2)n1 (stereo unspecified) | -0.232
NC(=O)c1cc2c(nc1Oc1ccccc1CN1CCCCC1)CCC2 | 3.71
CC(C)c1ncc(CN2C[C@@H](CN3CCCCC3)[C@@H](CO)C2)cn1 | -10.2
O=C(NCCO)c1coc(CN2CCN(c3ccccc3F)CC2)n1 | -11.2
CCCc1ccc2oc(C(=O)N3CCCN(C)CC3)c(C)c2c1 | -8.3
O=C(CCc1ccccc1)C1CCCN(Cc2cncn2C2CC2)C1 (stereo unspecified) | -7.12
c1cc(-c2cnccn2)cc(-c2ccn(CCCN3CCCCC3)n2)c1 | -2.15
CN(C)c1nc(NCCc2cnccn2)ncc1F | 5.56

Structure (SMILES) | cytotoxicity at 10 µM [%]
Cc1cc(C)n2nc(C(=O)N3CCCC4(CNC(=O)O4)C3)cc2n1 (stereo unspecified) | 9.48
Cc1ccccc1N1CCCN(C(=O)CCc2ccncc2)CC1 | -9.88
Fc1ccccc1CN1CCCN(c2ncnc3[nH]ccc23)CC1 | -5.86
O=C(NC1CCNCC1)C1(N2CCCCC2)Cc2ccccc2C1 | -5.47
Cc1ccc(C)c(NC(=O)N2CCC3(CC2)NC(=O)CC3C(=O)O)c1 (stereo unspecified) | 4.9
Cc1ccccc1OCCC(=O)N1CCc2nc(C)n(C)c(=O)c2CC1 | -0.852
COCCCC1(CO)CCCN(Cc2cccc(C#N)c2)C1 (stereo unspecified) | 4.16
COc1ccc(C(C(=O)O)N(C)Cc2c(C)nn(C)c2C)c(C)c1 (stereo unspecified) | 7.47
CCOCC(=O)N1CCC(C2CCN(Cc3ccc(Cl)cc3)C2)CC1 (stereo unspecified) | -9.15
Cc1nnc(CN2CCCC(CCc3ccccc3C(F)(F)F)C2)o1 (stereo unspecified) | 3.67
CCCc1nnc(N2CCCC(c3nnc(Cn4ccnc4)n3C)C2)s1 (stereo unspecified) | -0.391
CCc1ccc(C2CC(=O)Nc3n[nH]cc32)o1 (stereo unspecified) | 0.0773
Cc1cc(CNCc2c(C)n(CC(C)C)c3ccccc23)[nH]n1 | -1.63
CC(C)N1CCCC(C(=O)N2CCc3c(nc(CC4CC4)[nH]c3=O)C2)C1 (stereo unspecified) | -7.41
CCS(=O)(=O)N1CCC(c2nnc(CN3CCCCC3)n2C)CC1 | -6.03
NC(=O)CC1CCN(C(=O)c2cccn2Cc2cccs2)CC1 | -7.19
NC(=O)c1cc(C2CCCN(CCOc3ccc(F)cc3)C2)n[nH]1 (stereo unspecified) | -7.92
CCCc1noc(CN2CCCCC2Cn2cncn2)n1 (stereo unspecified) | 4.84
Cc1nn(C)c(N2CCOCC2)c1CNCc1cscn1 | -8.07
COCc1ccc(C(=O)N2CCCN(Cc3cscn3)CC2)cc1 | -3.07
CC(=O)N(Cc1noc(C)n1)C1CCN(Cc2ccc(C#N)cc2)C1 (stereo unspecified) | -3.66

Structure (SMILES) | cytotoxicity at 10 µM [%]
CNc1cc2c(nn1)CCN(C(=O)c1ccc3c(c1)CCC3)C2 | 3.15
CCc1csc(C2CCCN(C(=O)c3c[nH]c(C)n3)C2)n1 (stereo unspecified) | -9.03
Cn1cc(CCC(=O)N2CCN(Cc3ccncc3)CC2)cn1 | -6.64
CCc1nc(C2CCCN(C(=O)c3cccc4cn[nH]c34)C2)no1 (stereo unspecified) | -3.73
O=C(COc1ccc2c(c1)CCC2)NS(=O)(=O)c1cncc(Br)c1 | -5.82
CCOc1ccccc1OC1CCN(C(=O)c2nc(=O)[nH][nH]2)CC1 | -9.75
CCn1ccnc1CN1CCN(CCOc2ccccc2OC)CC1 | -8.83
COC(=O)c1ccc(N2CCN(C(=O)c3ccncc3)C(C)C2)cc1 (stereo unspecified) | -6.38
CN(CCCc1ccccc1)Cc1nc2c(cnn2C)c(=O)[nH]1 | -9.56
Cc1nn(C)c(N(C)C)c1CNC(C)c1cccc(OC(C)C)c1 (stereo unspecified) | -7.76
CN1CCC/C1=N\S(=O)(=O)c1ccc(NC(=O)CCc2cccs2)cc1 | -8.55
O=C(NC1CC1)[C@@H]1CCO[C@@H]2CCN(CCc3ccccc3)C[C@@H]21 | 3.6
c1ccc([C@@H]2CN(Cc3ccncc3)C[C@H]2c2cc[nH]n2)cc1 | -0.189
N#Cc1ccc(C(=O)N2CC[C@H]3[C@H]2CCN3CC2CC2)cc1 | -9.87
Cc1cccc(CN2CCc3nnc(CO)n3CC2)n1 | 6.41
COCC(=O)N1CCC2(CCN(Cc3cccnc3)C2)CC1 | -2.42
CC1c2ncc(CN3CCN(C)CC3)n2CCN1Cc1ccsc1 (stereo unspecified) | 6.58
CCN1CCOCC2(CCCN(C(=O)c3ccncc3F)C2)C1 (stereo unspecified) | -3.16
